Reference: ChEMBL document CHEMBL1156601, “Aminomethylpiperazines as selective urotensin antagonists” (Bioorg Med Chem Lett, 2008)

Experiments:
[1] = target: Kappa-type opioid receptor (Homo sapiens, UniProt P41145); experiment: Agonist activity at human kappa opioid receptor expressed in CHO-K1 cells by [35S]GTPgamma binding assay; format: functional, cell-based
Outline: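 Human κ-opioid receptor, membranes from BacMam-transduced CHO-K1 cells. Agonism read as [35S]GTPγS binding, detected by LEADseeker SPA. EC50 reported from a single run or as the mean of two runs (SD <±0.3 log units).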

[2] = Displacement of [125I]hU-2 from human recombinant urotensin receptor expressed in HEK293 cells; format: cell-based
Outline: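 Radioligand binding with [125I]hU-II on membranes of HEK293 cells stably expressing recombinant human UT receptor. Ki given as the mean of at least two determinations (SD <±0.3 log units).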

Rattus norvegicus = species on record: Rattus norvegicus; experiment: Selectivity ratio of Kb for urotensin receptor in Sprague-Dawley rat thoracic aorta to Ki for rat recombinant urotensin receptor; format: tissue-based
[3] = Antagonist activity at rat urotensin receptor in Sprague-Dawley rat thoracic aorta assessed as inhibition of urotensin-mediated contraction; format: functional
Outline: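 Isolated rat aortic rings were contracted via UT, and the test agent's inhibition of that contraction was measured. The value is reported as a Kb, the mean of two determinations ± SEM.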

[4] = Displacement of [125I]hU-2 from rat recombinant urotensin receptor expressed in HEK293 cells; format: cell-based

Sequence of Kappa-type opioid receptor (P41145 whole entry): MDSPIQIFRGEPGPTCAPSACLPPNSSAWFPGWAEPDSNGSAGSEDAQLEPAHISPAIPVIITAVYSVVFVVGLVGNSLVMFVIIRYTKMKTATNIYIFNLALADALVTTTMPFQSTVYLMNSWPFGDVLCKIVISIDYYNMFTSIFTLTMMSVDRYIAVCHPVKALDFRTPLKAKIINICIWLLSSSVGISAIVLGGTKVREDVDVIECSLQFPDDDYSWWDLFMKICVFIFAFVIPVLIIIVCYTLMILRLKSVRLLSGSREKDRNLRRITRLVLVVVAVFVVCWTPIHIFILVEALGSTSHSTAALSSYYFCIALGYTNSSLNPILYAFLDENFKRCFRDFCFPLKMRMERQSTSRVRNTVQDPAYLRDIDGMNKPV

Row | Structure (SMILES) | EC50 [1] | Ki [2] | Ratio (Rattus norvegicus) | Kb [3] | Ki [4]
1 | CN(CC(=O)N1CCN(C(=O)c2ccc(C#N)cc2)CC1CN1CCCC1)c1ccc(Cl)c(Cl)c1 (configuration not stated) | 3.2 µM | 1.3 µM |  |  | 
2 | CN(CC(=O)N1CCN(S(=O)(=O)c2ccc(Cl)cc2)CC1CN1CCCC1)c1ccc(Cl)c(Cl)c1 (configuration not stated) | 0.79 µM | 0.1 µM |  |  | 
3 | O=C(Cc1cccc2ccccc12)N1CCN(c2ccccc2)CC1CN1CCCC1 (configuration not stated) | 0.0016 µM | 0.32 µM |  |  | 
4 | COc1ccc(S(=O)(=O)N2CCN(C(=O)Cn3c(=O)oc4ccc(Cl)cc43)C(CN3CCCC3)C2)c(Br)c1OC (configuration not stated) | 1.3 µM | 0.0016 µM | 1.4 | 0.0142 µM | 0.01 µM
5 | O=C(Cc1csc2ccc(Cl)cc12)N1CCN(c2ccccc2)CC1CN1CCCC1 (configuration not stated) | 0.002 µM | 0.063 µM |  |  | 
6 | O=C(Cn1c(=O)oc2ccc(Cl)cc21)N1CCN(S(=O)(=O)c2cccc(C(F)(F)F)c2)CC1CN1CCCC1 (configuration not stated) | 2 µM | 0.05 µM |  |  | 
7 | COc1cccc(S(=O)(=O)N2CCN(C(=O)CN(C)c3ccc(Cl)c(Cl)c3)C(CN3CCCC3)C2)c1 (configuration not stated) | 0.079 µM | 0.079 µM |  |  | 
8 | CN(CC(=O)N1CCN(c2ccccc2)CC1CN1CCCC1)c1ccc(Cl)c(Cl)c1 (configuration not stated) | 0.0013 µM | 0.25 µM |  |  | 
9 | N#Cc1cccc(S(=O)(=O)N2CCN(C(=O)Cn3c(=O)oc4ccc(Cl)cc43)C(CN3CCCC3)C2)c1 (configuration not stated) | 0.63 µM | 0.01 µM |  |  | 
10 | O=C(Cn1c(=O)oc2ccc(Cl)cc21)N1CCN(S(=O)(=O)c2cc(C(F)(F)F)ccc2Cl)CC1CN1CCCC1 (configuration not stated) | 1 µM | 0.013 µM |  |  | 
11 | CN(CC(=O)N1CCN(S(=O)(=O)c2ccc(F)c(F)c2)CC1CN1CCCC1)c1ccc(Cl)c(Cl)c1 (configuration not stated) | 0.4 µM | 0.13 µM |  |  | 
12 | CN(CC(=O)N1CCN(c2cccc(Cl)c2)CC1CN1CCCC1)c1ccc(Cl)c(Cl)c1 (configuration not stated) | 0.004 µM | 0.063 µM |  |  | 
13 | O=C(Cn1c(C(F)(F)F)nc2ccccc21)N1CCN(c2ccccc2)CC1CN1CCCC1 (configuration not stated) |  | 0.079 µM |  |  | 
14 | CN(CC(=O)N1CCCCC1CN1CCCC1)c1ccc(Cl)c(Cl)c1 (configuration not stated) | 0.003 µM | 0.5 µM |  |  | 
15 | COc1ccc(S(=O)(=O)N2CCN(C(=O)Cn3c(=O)oc4ccc(Cl)cc43)C(CN3CCCC3)C2)cc1OC (configuration not stated) | 0.32 µM | 0.013 µM |  |  | 
16 | CN(CC(=O)N1CCN(C(=O)c2ccncc2)CC1CN1CCCC1)c1ccc(Cl)c(Cl)c1 (configuration not stated) | 0.63 µM | 0.1 µM |  |  | 
17 | O=C(Cn1c(=O)oc2ccc(Cl)cc21)N1CCN(S(=O)(=O)c2ccccc2)CC1CN1CCCC1 (configuration not stated) | 0.79 µM | 0.02 µM |  |  | 
18 | O=C(Cn1c(=O)oc2ccc(Cl)cc21)N1CCN(S(=O)(=O)c2ccccc2Br)CC1CN1CCCC1 (configuration not stated) | 2 µM | 0.008 µM |  | 0.0528 µM | 

Row | Structure (SMILES) | EC50 [1] | Ki [2] | Ratio (Rattus norvegicus) | Kb [3] | Ki [4]
19 | CN(CC(=O)N1CCN(S(C)(=O)=O)CC1CN1CCCC1)c1ccc(Cl)c(Cl)c1 (configuration not stated) | 0.003 µM | 0.1 µM |  |  | 
20 | CN(CC(=O)N1CCN(S(=O)(=O)c2cccc(Cl)c2)CC1CN1CCCC1)c1ccc(Cl)c(Cl)c1 (configuration not stated) | 0.2 µM | 0.16 µM |  |  | 
21 | CN(CC(=O)N1CCN(C(=O)c2ccccc2)CC1CN1CCCC1)c1ccc(Cl)c(Cl)c1 (configuration not stated) | 7.9 µM | 0.2 µM |  |  | 
22 | CN(CC(=O)N1CCN(C(=O)c2cccc(Cl)c2)CC1CN1CCCC1)c1ccc(Cl)c(Cl)c1 (configuration not stated) | > 10 µM | 0.13 µM |  |  | 
23 | COc1ccc(C(=O)N2CCN(C(=O)CN(C)c3ccc(Cl)c(Cl)c3)C(CN3CCCC3)C2)cc1OC (configuration not stated) | > 10 µM | 0.4 µM |  |  | 
24 | COc1ccc(Br)cc1S(=O)(=O)N1CCN(C(=O)Cn2c(=O)oc3ccc(Cl)cc32)C(CN2CCCC2)C1 (configuration not stated) | 0.79 µM | 0.13 µM |  |  | 
25 | O=C(O)c1ccc(S(=O)(=O)N2CCN(C(=O)Cn3c(=O)oc4ccc(Cl)cc43)C(CN3CCCC3)C2)cc1O (configuration not stated) | 7.9 µM | 0.013 µM | 1.3 | 0.01 µM | 0.008 µM
26 | O=C(Cn1c(=O)oc2ccccc21)N1CCN(c2ccccc2)CC1CN1CCCC1 (configuration not stated) | 0.4 µM | 0.13 µM |  |  | 
27 | COc1cccc(N2CCN(C(=O)CN(C)c3ccc(Cl)c(Cl)c3)C(CN3CCCC3)C2)c1 (configuration not stated) | 0.0032 µM | 0.05 µM |  |  | 
28 | CN(CC(=O)N1CCN(c2ccc(F)c(F)c2)CC1CN1CCCC1)c1ccc(Cl)c(Cl)c1 (configuration not stated) | 0.0063 µM | 0.1 µM |  |  | 
29 | CC(=O)Nc1ccc(S(=O)(=O)N2CCN(C(=O)Cn3c(=O)oc4ccc(Cl)cc43)C(CN3CCCC3)C2)cc1 (configuration not stated) | 1.3 µM | 0.0025 µM | 3.3 | 0.0131 µM | 0.004 µM
30 | O=C(Cn1c(=O)oc2ccccc21)N1CCN(S(=O)(=O)c2ccccc2)CC1CN1CCCC1 (configuration not stated) | 1 µM | 0.5 µM |  |  | 
31 | CN(CC(=O)N1CCN(C(=O)Nc2ccccc2)CC1CN1CCCC1)c1ccc(Cl)c(Cl)c1 (configuration not stated) | 4 µM | 0.79 µM |  |  | 
32 | COc1ccc(S(=O)(=O)N2CCN(C(=O)Cn3c(=O)oc4ccc(Cl)cc43)C(CN3CCCC3)C2)cc1 (configuration not stated) | 2 µM | 0.025 µM |  |  | 
33 | COc1cccc(S(=O)(=O)N2CCN(C(=O)Cn3c(=O)oc4ccc(Cl)cc43)C(CN3CCCC3)C2)c1 (configuration not stated) | 0.32 µM | 0.025 µM |  |  | 
34 | CN(CC(=O)N1CCN(S(=O)(=O)c2ccccc2)CC1CN1CCCC1)c1ccc(Cl)c(Cl)c1 (configuration not stated) | 0.25 µM | 0.02 µM |  |  | 
35 | O=C(O)c1ccc(S(=O)(=O)N2CCN(C(=O)Cn3c(=O)oc4ccc(Cl)cc43)C(CN3CCCC3)C2)cc1 (configuration not stated) | 2 µM | 0.025 µM | 2.6 | 0.0818 µM | 0.032 µM
